Article PMC13334471 (Journal of molecular and cellular cardiology, 2026)

Tests used:
[1] = biological target: tropomyosin (rabbit cardiac α-tropomyosin) (Oryctolagus cuniculus, UniProt P58772); assay: LSPR binding of cTnT-C14 peptides to immobilized tropomyosin; settings: peptide 2 μM, mutants vs WT
How it was run: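 Rabbit cardiac α-Tm immobilized on a carboxyl-gold LSPR chip from 50 μg/mL in 10 mM Na acetate pH 4.0. Blocked with 1 M ethanolamine, then 1 mM 6-mercapto-1-hexanol in 30% EtOH. Peptides flowed at 20 μL/min for 4 min in 0.1 M KCl, 3 mM MgCl2, 10 mM imidazole-HCl pH 7.0; buffer dissociation to baseline or plateau. Plateau Δpm taken; 1:1 fit; KD = koff/kon.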

F-actin = F-actin (Oryctolagus cuniculus, UniProt P68135); assay: LSPR direct binding of cTnT-C14 peptides to immobilized F-actin; parameters: species or system rabbit; settings: mutants vs WT
How it was run: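 Rabbit back-muscle F-actin immobilized on a carboxyl-gold LSPR chip with no Tm, run as for the Tm binding assay. Chip blocked with ethanolamine and 6-mercapto-1-hexanol. Peptides flowed at 20 μL/min in 0.1 M KCl, 3 mM MgCl2, 10 mM imidazole-HCl pH 7.0, then buffer dissociation. Plateau Δpm taken; rate constants from 1:1 fit; KD = koff/kon.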

Tm binding / binding signal (in words) [1]: non-Tm-binding
F-actin binding / binding signal (in words) (F-actin): non-actin-binding
Sequence: INVLRNRINDNQKV [E16]
